Series [1] can be described thus: melting temperature; fluorescence melt of hairpins on a sequencing array, two-state fit, raised by 9.35 °C to match UV melts. Conditions: sodium 0.088 M. In short, it runs like this: (§1)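 Hairpins were imaged by Cy3 fluorescence on a sequenced MiSeq flow cell with annealed Cy3 and quencher oligos, in 50 mM Na-HEPES pH 8.0, 25 mM NaCl, in 2.5 °C steps up to 60 °C. Bootstrapped two-state fits of normalised signals gave melting temperature and folding enthalpy. Four replicates were combined by inverse variance, and fitted temperatures were raised by 9.35 °C to match UV melts.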

Series [2] in a line: folding enthalpy; higher = less favourable; fluorescence melt of hairpins on a sequencing array, two-state fit. The note with it: sodium 0.088 M. In a few lines: as §1

On to GGGGCCGAAAGGCTCCCC ((((((....)))..))), for which the Tm in series [1] was 65 °C. In addition, the folding enthalpy in series [2] was -48.8 kJ/mol.

Take GGGGCCGAAAGGCTTCCC ((((((....)))..))): the Tm in series [1] was found to be 46.4 °C. For the same sequence, the folding enthalpy in series [2] was -56.5 kJ/mol.

Regarding GGGGCCGGAAACGACCCC ((((.((....)).)))), the Tm in series [1] was found to be 59.2 °C. Further, the folding enthalpy in series [2] was -185 kJ/mol.

Turning to GGGGCGCCGAAAGGCCCC (((..(((....)))))), the Tm in series [1] stood at 66.1 °C. Further, the folding enthalpy in series [2] is -62.7 kJ/mol.

On to GGGGCTTCGAAAGAACCC (((..(((....)))))), for which the Tm in series [1] turned out to be 49.1 °C. The folding enthalpy in series [2] was -85.3 kJ/mol.

Consider GGGGGAACGAAAGTTCCC (((..(((....)))))), for which the Tm in series [1] stood at 64.3 °C. Further, the folding enthalpy in series [2] was -33.8 kJ/mol.

As to GGGGGCGAAAGCCGGCCC ((((((....)))..))), the Tm in series [1] was determined as 48 °C. Moreover, in series [2], the folding enthalpy is -60 kJ/mol.

For GGGGGCGAAAGCCTCCC ((((((....))).))), in series [1], the Tm turned out to be 66.1 °C. Further, the folding enthalpy in series [2] is -65.6 kJ/mol.

Take GGGGGCGAAAGCCTTCCC ((((((....)))..))): in series [1], the Tm is 42.3 °C. Besides, the folding enthalpy in series [2] is -54.7 kJ/mol.

For GGGGGGAAACCCCC (((((....))))), the Tm in series [1] was 65.9 °C. For the same sequence, the folding enthalpy in series [2] was -90 kJ/mol.

Turning to GGGGGGGGAAACCCCTCC ((.((((....)))).)), the Tm in series [1] came out at 60.9 °C. For the same sequence, the folding enthalpy in series [2] is -73.2 kJ/mol.

In the case of GGGGGGGGAAACCCTCCC (((.(((....))).))), the Tm in series [1] came to 59.4 °C. For the same sequence, the folding enthalpy in series [2] is -131 kJ/mol.

Turning to GGGGGGGGAAACTCCCCC (((((.(....).))))), the Tm in series [1] turned out to be 64.3 °C. Further, the folding enthalpy in series [2] was -85.1 kJ/mol.

For the sequence GGGGGTGGAAACACTCCC (((.(((....))).))), the Tm in series [1] was determined as 56.5 °C. In addition, in series [2], the folding enthalpy was -157 kJ/mol.

As for GGGGTAGGAAACCACCCC (((((.(....).))))), the Tm in series [1] is 50.7 °C. Moreover, the folding enthalpy in series [2] is -127 kJ/mol.

For GGGGTCACGAAAGTGCCC (((..(((....)))))), the Tm in series [1] was found to be 58.8 °C. Besides, in series [2], the folding enthalpy is -89.5 kJ/mol.

As for GGGGTCCCGAAAGGGCCC (((..(((....)))))), the Tm in series [1] is 65.3 °C. In addition, in series [2], the folding enthalpy was -60.9 kJ/mol.

GGGGTCGAAAGACACCCC ((((((....)))..))): the Tm in series [1] turned out to be 61.8 °C. Moreover, in series [2], the folding enthalpy was -52.6 kJ/mol.

GGGGTCGAAAGACAGCCC ((((((....)))..))): the Tm in series [1] is 46.2 °C. Besides, the folding enthalpy in series [2] was -69.3 kJ/mol.

Take GGGGTCGAAAGACCACCC ((((((....)))..))): the Tm in series [1] was 54.7 °C. Moreover, the folding enthalpy in series [2] is -53 kJ/mol.

Take GGGGTCGAAAGACGCCC ((((((....))).))): the Tm in series [1] was 57.7 °C. The folding enthalpy in series [2] was -78.6 kJ/mol.

As for GGGGTCGAAAGACTCCCC ((((((....)))..))), the Tm in series [1] is 54.3 °C. The folding enthalpy in series [2] is -93 kJ/mol.

For GGGGTCGCGAAAGCGCCC (((..(((....)))))), in series [1], the Tm stood at 60.7 °C. Besides, the folding enthalpy in series [2] is -68.6 kJ/mol.

For GGGGTCGGAAACGATCCC (((.(((....))).))), in series [1], the Tm was found to be 59.7 °C. The folding enthalpy in series [2] is -202 kJ/mol.

Regarding GGGGTCGGAAACGGTCCC (((..((....))..))), the Tm in series [1] was 49.4 °C. Moreover, in series [2], the folding enthalpy is -156 kJ/mol.

As to GGGGTGGGAAACTGCCCC ((((..(....)..)))), the Tm in series [1] was 51.7 °C. Moreover, the folding enthalpy in series [2] is -126 kJ/mol.

As to GGGGTTCCGAAAGGACCC (((..(((....)))))), the Tm in series [1] was found to be 56.2 °C. Besides, the folding enthalpy in series [2] is -137 kJ/mol.

For GGGGTTCGAAAGAAGCCC (((.(((....))).))), the Tm in series [1] was 66.3 °C. Moreover, the folding enthalpy in series [2] was -174 kJ/mol.

For GGGGTTGGAAACAGCCTC (.((.((....)).)).), the Tm in series [1] stood at 39.1 °C. For the same sequence, in series [2], the folding enthalpy is -90.4 kJ/mol.

For the sequence GGGGTTTCGAAAGAACCC (((..(((....)))))), the Tm in series [1] was determined as 50.8 °C. Further, the folding enthalpy in series [2] is -138 kJ/mol.

Consider GGGTAAGGAAACTTACCC (((((((....))))))), for which, in series [1], the Tm is 58.6 °C. Besides, in series [2], the folding enthalpy was -188 kJ/mol.

Turning to GGGTAAGGAAACTTACTC (.(((((....))))).), the Tm in series [1] came out at 37.9 °C. Further, the folding enthalpy in series [2] was -99.2 kJ/mol.

On to GGGTACCGAAAGGTTCCC (((.(((....))).))), for which, in series [1], the Tm worked out at 56.2 °C. Further, the folding enthalpy in series [2] is -127 kJ/mol.

In the case of GGGTACGAAAGTAGCCCC ((((((....)))..))), the Tm in series [1] worked out at 55 °C. Further, in series [2], the folding enthalpy was -60.5 kJ/mol.

GGGTACGGAAACGTACTC (.(((((....))))).): the Tm in series [1] was found to be 51.2 °C. Moreover, the folding enthalpy in series [2] was -67.4 kJ/mol.

For GGGTACGGAAACGTGCTC (.(.(((....))).).), in series [1], the Tm came out at 43.1 °C. Besides, the folding enthalpy in series [2] was -89.9 kJ/mol.

For GGGTAGGGAAACCCACCC ((((.((....)).)))), the Tm in series [1] is 48.3 °C. In addition, the folding enthalpy in series [2] is -122 kJ/mol.
